In ChEMBL document CHEMBL4359823, “Switching on the activity of 1,5-diaryl-pyrrole derivatives against drug-resistant ESKAPE bacteria: Structure-activity relationships and mode of action studies” (Eur J Med Chem, 2019):
Converted amounts (≈) assume the structure as drawn.

Experiments:
Format in all cases: functional
[1] = system: Enterococcus faecalis; experiment: Antibacterial activity against vancomycin resistant Enterococcus faecalis NCTC12204 measured after overnight incubation by microbroth dilution method
Outline: (§1)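 Microbroth dilution: DMSO stocks diluted in water, 2-fold series. Overnight TSB cultures back-diluted to OD 0.01 and mixed 1:1 with compound. Incubated overnight at 37 °C; MIC taken as lowest concentration without visible growth (<0.1 OD600). Run in duplicate; matching DMSO levels checked for effect on growth.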

[2] = system: Enterococcus faecalis; experiment: Antibacterial activity against vancomycin resistant Enterococcus faecalis NCTC12201 measured after overnight incubation by microbroth dilution method; outline: as §1
[3] = system: Enterococcus faecalis; experiment: Antibacterial activity against vancomycin sensitive Enterococcus faecalis NCTC775 measured after overnight incubation by microbroth dilution method; outline: as §1
[4] = system: Staphylococcus aureus; experiment: Antibacterial activity against methicillin-resistant Staphylococcus aureus EMRSA15 measured after overnight incubation by microbroth dilution method; outline: as §1
[5] = system: Staphylococcus aureus; experiment: Antibacterial activity against methicillin-sensitive Staphylococcus aureus ATCC 9144 measured after overnight incubation by microbroth dilution method; outline: as §1
[6] = system: Staphylococcus aureus; experiment: Antibacterial activity against methicillin-resistant Staphylococcus aureus MRSA252 measured after overnight incubation by microbroth dilution method; outline: as §1
[7] = system: Staphylococcus aureus; experiment: Antibacterial activity against methicillin sensitive Staphylococcus aureus NCTC 6571 measured after overnight incubation by microbroth dilution method; outline: as §1
[8] = system: Staphylococcus aureus; experiment: Antibacterial activity against methicillin resistant Staphylococcus aureus NCTC13616 measured after overnight incubation by microbroth dilution method; outline: as §1
[9] = system: Staphylococcus aureus; experiment: Antibacterial activity against methicillin resistant Staphylococcus aureus NCTC13277 measured after overnight incubation by microbroth dilution method; outline: as §1
[10] = system: Klebsiella pneumoniae; experiment: Antibacterial activity against Klebsiella pneumoniae NCTC13368 measured after overnight incubation by microbroth dilution method
Outline: (§2)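 Microbroth dilution MIC. Compound DMSO stocks were diluted in water as a 2-fold series. Overnight TSB cultures were back-diluted to OD 0.01 and mixed 1:1 with compound. Plates were incubated overnight at 37 °C. MIC was the lowest concentration without visible growth (<0.1 OD600), run in duplicate.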

[11] = system: Klebsiella pneumoniae; experiment: Antibacterial activity against Klebsiella pneumoniae M6 measured after overnight incubation by microbroth dilution method; outline: as §2
[12] = system: Acinetobacter baumannii; experiment: Antibacterial activity against Acinetobacter baumannii AYE measured after overnight incubation by microbroth dilution method; outline: as §2
[13] = system: Acinetobacter baumannii; experiment: Antibacterial activity against Acinetobacter baumannii ATCC 17978 measured after overnight incubation by microbroth dilution method; outline: as §2
[14] = system: Pseudomonas aeruginosa; experiment: Antibacterial activity against Pseudomonas aeruginosa PAO1 measured after overnight incubation by microbroth dilution method; outline: as §2
[15] = system: Pseudomonas aeruginosa; experiment: Antibacterial activity against Pseudomonas aeruginosa NCTC13437 measured after overnight incubation by microbroth dilution method; outline: as §2
[16] = system: Escherichia coli; experiment: Antibacterial activity against Escherichia coli NCTC12923 measured after overnight incubation by microbroth dilution method; outline: as §2
[17] = system: Klebsiella pneumoniae; experiment: Antibacterial activity against Klebsiella pneumoniae NCTC13368 measured after overnight incubation in presence of polymyxin B nonapeptide by microbroth dilution method
[18] = system: Klebsiella pneumoniae; experiment: Antibacterial activity against Klebsiella pneumoniae M6 measured after overnight incubation in presence of polymyxin B nonapeptide by microbroth dilution method
[19] = system: Acinetobacter baumannii; experiment: Antibacterial activity against Acinetobacter baumannii AYE measured after overnight incubation in presence of polymyxin B nonapeptide by microbroth dilution method
[20] = system: Acinetobacter baumannii; experiment: Antibacterial activity against Acinetobacter baumannii ATCC 17978 measured after overnight incubation in presence of polymyxin B nonapeptide by microbroth dilution method
[21] = system: Pseudomonas aeruginosa; experiment: Antibacterial activity against Pseudomonas aeruginosa PAO1 measured after overnight incubation in presence of polymyxin B nonapeptide by microbroth dilution method
[22] = system: Pseudomonas aeruginosa; experiment: Antibacterial activity against Pseudomonas aeruginosa NCTC13437 measured after overnight incubation in presence of polymyxin B nonapeptide by microbroth dilution method
[23] = system: Escherichia coli; experiment: Antibacterial activity against Escherichia coli NCTC12923 measured after overnight incubation in presence of polymyxin B nonapeptide by microbroth dilution method

Structure (SMILES)	MIC [1] [µg/mL]	MIC [2] [µg/mL]	MIC [3] [µg/mL]	MIC [4] [µg/mL]	MIC [5] [µg/mL]	MIC [6] [µg/mL]	MIC [7] [µg/mL]	MIC [8] [µg/mL]	MIC [9] [µg/mL]	MIC [10] [µg/mL]	MIC [11] [µg/mL]	MIC [12] [µg/mL]	MIC [13] [µg/mL]	MIC [14] [µg/mL]	MIC [15] [µg/mL]	MIC [16] [µg/mL]	also measured
Cc1cc(CNOCc2ccccc2)c(C)n1-c1ccc(F)cc1	> 64	> 64	> 64	> 64	> 64	> 64											
Cc1cc(CNCCc2ccccc2)c(C)n1-c1ccc(Cl)cc1	8 (≈ 23.6 µM)	16 (≈ 47.2 µM)	32 (≈ 94.4 µM)	32 (≈ 94.4 µM)	32 (≈ 94.4 µM)	32 (≈ 94.4 µM)											
Cc1cc(CN2CCN(C3C4CC5CC(C4)CC3C5)CC2)c(C)n1-c1ccccc1F (stereo not given)	32 (≈ 75.9 µM)	32 (≈ 75.9 µM)	32 (≈ 75.9 µM)	32 (≈ 75.9 µM)	32 (≈ 75.9 µM)	32 (≈ 75.9 µM)											
Cc1cc(CNCc2ccc(Cl)cc2)c(C)n1-c1ccc(Cl)cc1	8 (≈ 22.3 µM)	16 (≈ 44.5 µM)	32 (≈ 89.1 µM)	32 (≈ 89.1 µM)	32 (≈ 89.1 µM)	32 (≈ 89.1 µM)											
Cc1cc(CN2CCN(C3CC4CCC3C4)CC2)c(C)n1-c1ccc(Cl)cc1 (stereo not given)	32 (≈ 80.4 µM)	32 (≈ 80.4 µM)	64 (≈ 161 µM)	64 (≈ 161 µM)	64 (≈ 161 µM)	64 (≈ 161 µM)											
Cc1cc(CN2CCN(C3CCCCC3)CC2)c(C)n1-c1ccc(Cl)cc1	128 (≈ 332 µM)	128 (≈ 332 µM)	128 (≈ 332 µM)	> 128	128 (≈ 332 µM)	> 128											
Cc1cc(CNCc2ccccc2)c(C)n1-c1ccc(F)cc1	32 (≈ 104 µM)	64 (≈ 208 µM)	64 (≈ 208 µM)	> 128	> 128	64 (≈ 208 µM)											
Cc1c(CNCc2ccccc2)cc(-c2ccc(Cl)cc2)n1-c1ccc(Cl)cc1		4 (≈ 9.49 µM)	4 (≈ 9.49 µM)				8 (≈ 19 µM)	8 (≈ 19 µM)	4 (≈ 9.49 µM)	> 128	> 128	> 128	> 128	> 128	> 128	> 128	MIC [17]: > 128 µg/mL; MIC [18]: 32 µg/mL; MIC [19]: 16 µg/mL; MIC [20]: 16 µg/mL; MIC [21]: > 128 µg/mL; MIC [22]: > 128 µg/mL; MIC [23]: > 128 µg/mL
Cc1c(CNC2CCCCC2)cc(-c2ccc(Cl)cc2)n1-c1ccc(Cl)cc1	2 (≈ 4.84 µM)	4 (≈ 9.68 µM)	4 (≈ 9.68 µM)				4 (≈ 9.68 µM)	4 (≈ 9.68 µM)	4 (≈ 9.68 µM)	> 128	> 128	128 (≈ 310 µM)	64 (≈ 155 µM)	> 128	> 128	> 128	MIC [17]: > 128 µg/mL; MIC [18]: 64 µg/mL; MIC [19]: 8 µg/mL; MIC [20]: 4 µg/mL; MIC [21]: > 128 µg/mL; MIC [22]: 32 µg/mL
Cc1cc(CN2CCN(C3C4CC5CC(C4)CC3C5)CC2)c(C)n1-c1ccc(C(C)C)cc1 (stereo not given)	8 (≈ 17.9 µM)	8 (≈ 17.9 µM)	16 (≈ 35.9 µM)	32 (≈ 71.8 µM)	32 (≈ 71.8 µM)	32 (≈ 71.8 µM)											
Cc1cc(CNC2C3CC4CC(C3)CC2C4)c(C)n1-c1ccc(Cl)cc1 (stereo not given)	64 (≈ 173 µM)	128 (≈ 347 µM)	128 (≈ 347 µM)	> 128	128 (≈ 347 µM)	128 (≈ 347 µM)											
Cc1ccc(CNCc2cc(C)n(-c3ccc(Cl)cc3)c2C)cc1	32 (≈ 94.4 µM)	64 (≈ 189 µM)	64 (≈ 189 µM)	64 (≈ 189 µM)	64 (≈ 189 µM)	64 (≈ 189 µM)											
Cc1cccc(-n2c(C)cc(CN3CCN(C4C5CC6CC(C5)CC4C6)CC3)c2C)c1 (stereo not given)	64 (≈ 153 µM)	64 (≈ 153 µM)	64 (≈ 153 µM)	64 (≈ 153 µM)	64 (≈ 153 µM)	64 (≈ 153 µM)											
Cc1cc(CN2CCN(C3C4CC5CC(C4)CC3C5)CC2)c(C)n1-c1ccc(Cl)cc1 (stereo not given)	16 (≈ 36.5 µM)	16 (≈ 36.5 µM)	16 (≈ 36.5 µM)	32 (≈ 73 µM)	16 (≈ 36.5 µM)	32 (≈ 73 µM)											
Cc1cc(CNCCCCCCCCNC(=N)N)c(C)n1-c1ccc(Cl)cc1	4 to 8 (≈ 9.9 to 19.8 µM)	16 (≈ 39.6 µM)	8 to 16 (≈ 19.8 to 39.6 µM)				4 (≈ 9.9 µM)	8 (≈ 19.8 µM)	8 (≈ 19.8 µM)	> 128	128 (≈ 317 µM)	64 (≈ 158 µM)	16 (≈ 39.6 µM)	> 128	64 (≈ 158 µM)	16 (≈ 39.6 µM)	
Cc1c(CNC2C3CC4CC(C3)CC2C4)cc(-c2ccc(Cl)cc2)n1-c1ccc(Cl)cc1 (stereo not given)	2 (≈ 4.3 µM)	2 (≈ 4.3 µM)	4 (≈ 8.59 µM)				4 (≈ 8.59 µM)	4 (≈ 8.59 µM)	4 (≈ 8.59 µM)	> 128	> 128	> 128	> 128	> 128	> 128	> 128	
Cc1c(CNC2CCC(NC(=N)N)CC2)cc(-c2ccc(Cl)cc2)n1-c1ccc([N+](=O)[O-])cc1 (stereo not given)	16 (≈ 33.3 µM)	64 (≈ 133 µM)	32 (≈ 66.5 µM)				4 (≈ 8.32 µM)	8 (≈ 16.6 µM)	8 (≈ 16.6 µM)	> 128	> 128	> 128	64 (≈ 133 µM)	> 128	> 128	64 (≈ 133 µM)	
Cc1c(CNC2CCCCC2)cc(-c2ccc(Cl)cc2)n1-c1ccc(Cl)cc1Cl	2 (≈ 4.47 µM)	4 (≈ 8.93 µM)	4 (≈ 8.93 µM)				4 (≈ 8.93 µM)	4 (≈ 8.93 µM)	4 (≈ 8.93 µM)	> 128	> 128	> 128	128 (≈ 286 µM)	> 128	> 128	> 128	
Cc1c(CNC2CCCCC2)cc(-c2ccc(Cl)cc2)n1-c1ccccc1C(F)(F)F	2 (≈ 4.47 µM)	4 (≈ 8.95 µM)	4 (≈ 8.95 µM)				4 (≈ 8.95 µM)	8 (≈ 17.9 µM)	8 (≈ 17.9 µM)	> 128	> 128	128 (≈ 286 µM)	> 128	> 128	> 128	> 128	
